According to PMC11022936 (Drug Metabolism and Disposition, 2023):
“And” between values parts separate entries of the source, which are not always exact repeats. Identical values can stand only once. Like-named read-outs stand apart in the source and are kept apart here.

How the values were obtained:
[1] = human; ref Tong et al., 2010; cited from earlier work
[2] = Human MAD study, plasma AUC0-24h pools, metabolite concentrations; format: in vivo; settings: human AUC0-24h plasma pool
Summary of the method: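 Plasma came from healthy male volunteers given unlabelled test compound once daily in a phase I multiple-ascending-dose study. Groups: 5 mg (day 10, n = 8), 10 mg (day 14, n = 8), 15 mg (day 10, n = 7). Samples were pooled time-proportionally across participants into one AUC0-24h pool per dose, protein-precipitated and run by LC-HRMS. DRE = summed concentrations of parent plus quantified metabolites.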

[3] = ref Inghardt et al., 2022; cited from earlier work
[4] = format: in vivo, rat; settings: for Total % of dose (total radioactivity in sample), feces / Total % of dose (total radioactivity in sample), urine / percentage of dose in feces / percentage of dose in urine: 0-48 h pool; for percentage of dose in feces / percentage of dose in urine: single oral 40 mg/kg; for concentration at 1 h / concentration at 3 h / concentration at 8 h: Han Wistar, rat, plasma, po; for administered dose recovered in feces (mean) / urinary excretion of administered dose (mean): intact male and female rats
[5] = dogs; ref Inghardt et al., 2022; cited from earlier work
[6] = Fraction unbound in plasma, equilibrium dialysis; format: in vitro ADME; settings: dog plasma, 10 µmol/L, 37°C, 16 h, mean ± S.D., n = 3
Summary of the method: (§1)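 Equilibrium dialysis used frozen pooled plasma (n>3 donors, K2-EDTA): human (mixed sex), rat (male Han Wistar), dog (male beagle). Plasma spiked with test compound at 0.1, 1.0 or 10 was dialysed against phosphate buffer pH 7.4 for 16 h at 37°C, in triplicate. Calibration standards were made in spiked plasma. fu = buffer concentration / plasma concentration. Recovery = total compound found after dialysis / total added.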

[7] = Fraction unbound in plasma, equilibrium dialysis; format: in vitro ADME; settings: rat plasma, 10 µmol/L, 37°C, 16 h, mean ± S.D., n = 3
Summary of the method: as §1

[8] = Mouse 28-day repeat dose, plasma metabolite profiling; format: in vivo; settings: mouse plasma AUC0-24h pool
[9] = Rat 3-month repeated-dose GLP toxicity study; settings: both, SD, in vivo, po, 125 mg/kg/day
[10] = rats; ref Inghardt et al., 2022; cited from earlier work
[11] = Dog 3-month repeated-dose GLP toxicity study; settings: both, in vivo, po, 100 mg/kg/day
[12] = test system: MPO; settings: read-out: potency toward MPO (IC50); in vitro; ref Inghardt et al., 2022; cited from earlier work
[13] = Fraction unbound in plasma, equilibrium dialysis; format: in vitro ADME; settings: human plasma, 1 µmol/L, 37°C, 16 h, mean ± S.D., n = 3
Summary of the method: as §1

[14] = BDC male rats, oral, 0-24 h pool
[15] = female intact rats, oral 40 mg/kg
[16] = female intact rats, oral 40 mg/kg, 40 mg/kg
[17] = male intact rats, oral 40 mg/kg, 40 mg/kg
[18] = male intact rats, oral 40 mg/kg, listed as [^14C]AZD4831, 40 mg/kg

c1cc2c3c(c1)[C@H]1CCC[C@H]1CN3CCNC2 [vabicaserin]
exposure of the carbamoyl glucuronide metabolite relative to parent [1]: 60 fold

C[C@@H](N)c1cc(Cl)ccc1Cn1c(=S)[nH]c(=O)c2[nH]ccc21 [AZD4831, (R)-1-(2-(1-aminoethyl)-4-chlorobenzyl)-2-thioxo-2,3-dihydro-1H-pyrrolo[3,2-d]pyrimidin-4(5H)-one]
plasma concentration ([2]; 5 mg once daily): 0.028 µM | plasma concentration ([2]; 10 mg once daily): 0.053 µM | plasma concentration ([2]; 15 mg once daily): 0.086 µM | permeability [3]: high permeability | dose fraction excreted in bile within 0-24 hours ([4]; BDC female rats, oral 40 mg/kg): 10% | percent of administered dose in bile ([4]; BDC female rats, oral, 0-24 h pool): 0.2% | dose fraction excreted in bile within 0-24 hours ([4]; BDC male rats, oral 40 mg/kg): 21% | percent of administered dose in bile [4, 14]: < 0.1% | percent of dose in feces [4, 14]: 20% | percent of dose in urine [4, 14]: 26% | Sum % of dose (integrated radioactive peaks), feces [4, 15]: 35.5 % of dose | Sum % of dose (integrated radioactive peaks), urine [4, 15]: 31.3 % of dose | Total % of dose (total radioactivity in sample), feces [4, 16]: 43 % of dose | Total % of dose (total radioactivity in sample), urine [4, 16]: 34 % of dose | Total % of dose (total radioactivity in sample), urine ([4]; female intact rats, oral 40 mg/kg, listed as [^14C]AZD4831, 40 mg/kg): 34.4 % of dose | percentage of dose in feces ([4]; female intact rats, 40 mg/kg): 31 % of dose and 30.7 % of dose | percentage of dose in urine ([4]; female intact rats, 40 mg/kg): 30 % of dose and 30.3 % of dose | Sum µmol equiv/L (integrated radioactive peaks) in plasma ([4]; female rats, 1 h): 10.4 µmol equiv/L | Total µmol equiv/L (total radioactivity) in plasma ([4]; female rats, 1 h, oral): 12.5 µmol equiv/L | % of total radioactivity in plasma ([4]; female rats, 1 h, oral 40 mg/kg): 72.8 % of total | Sum µmol equiv/L (integrated radioactive peaks) in plasma ([4]; female rats, 3 h): 13.8 µmol equiv/L | Total µmol equiv/L (total radioactivity) in plasma ([4]; female rats, 3 h, oral): 15.9 µmol equiv/L | % of total radioactivity in plasma ([4]; female rats, 3 h, oral 40 mg/kg): 77.5 % of total | Sum µmol equiv/L (integrated radioactive peaks) in plasma ([4]; female rats, 8 h): 11.7 µmol equiv/L | Total µmol equiv/L (total radioactivity) in plasma ([4]; female rats, 8 h, oral): 13.4 µmol equiv/L | % of total radioactivity in plasma ([4]; female rats, 8 h, oral 40 mg/kg): 82.1 % of total | concentration at 1 h ([4]; female, 40 mg/kg): 9.1 µM | concentration at 3 h ([4]; female, 40 mg/kg): 12.3 µM | concentration at 8 h ([4]; female, 40 mg/kg): 11 µM | administered dose recovered in feces (mean) ([4]; intravenous): 46.9% | urinary excretion of administered dose (mean) ([4]; intravenous): 37.7% | administered dose recovered in feces (mean) ([4]; oral): 51.9% | urinary excretion of administered dose (mean) ([4]; oral): 32.0% | Sum % of dose (integrated radioactive peaks), feces ([4]; male intact rats, oral 40 mg/kg): 45.9 % of dose | Total % of dose (total radioactivity in sample), feces [4, 17]: 59 % of dose | Total % of dose (total radioactivity in sample), urine [4, 17]: 28 % of dose | Total % of dose (total radioactivity in sample), feces [4, 18]: 58.7 % of dose | Total % of dose (total radioactivity in sample), urine [4, 18]: 28.2 % of dose | percentage of dose in feces ([4]; male intact rats, 40 mg/kg): 40 % of dose and 39.6 % of dose | percentage of dose in urine ([4]; male intact rats, 40 mg/kg): 20 % of dose and 20.3 % of dose | Sum µmol equiv/L (integrated radioactive peaks) in plasma ([4]; male rats, 1 h): 20.3 µmol equiv/L | Total µmol equiv/L (total radioactivity) in plasma ([4]; male rats, 1 h, oral): 23.4 µmol equiv/L | % of total radioactivity in plasma ([4]; male rats, 1 h, oral 40 mg/kg): 78.2 % of total | Sum µmol equiv/L (integrated radioactive peaks) in plasma ([4]; male rats, 3 h): 13.6 µmol equiv/L | Total µmol equiv/L (total radioactivity) in plasma ([4]; male rats, 3 h, oral): 17.1 µmol equiv/L | % of total radioactivity in plasma ([4]; male rats, 3 h, oral 40 mg/kg): 66.8 % of total | Sum µmol equiv/L (integrated radioactive peaks) in plasma ([4]; male rats, 8 h): 13.7 µmol equiv/L | Total µmol equiv/L (total radioactivity) in plasma ([4]; male rats, 8 h, oral): 16.9 µmol equiv/L | % of total radioactivity in plasma ([4]; male rats, 8 h, oral 40 mg/kg): 70.9 % of total | concentration at 1 h ([4]; male, 40 mg/kg): 18.3 µM | concentration at 3 h ([4]; male, 40 mg/kg): 11.4 µM | concentration at 8 h ([4]; male, 40 mg/kg): 12 µM | radioactivity recovered in bile (mean) ([4]; orally dosed BDC female rats): 10.4% | radioactivity recovered in feces (mean) ([4]; orally dosed BDC female rats): 23.2% | radioactivity recovered in urine (mean) ([4]; orally dosed BDC female rats): 54.7% | radioactivity recovered in bile (mean) ([4]; orally dosed BDC male rats): 21.4% | radioactivity recovered in feces (mean) ([4]; orally dosed BDC male rats): 27.5% | radioactivity recovered in urine (mean) ([4]; orally dosed BDC male rats): 37.3% | share of radioactivity (integrated radiochromatographic peaks) in plasma ([4]; rats, oral 40 mg/kg, all time points (1, 3, 8 h)): > 67% | bioavailability [5]: good bioavailability | clearance [5]: moderate clearance | percentage free drug in plasma [6]: 31.9 ± 0.50% | percentage free drug in plasma [7]: 22.0 ± 0.49% | Drug-Related Exposure (%) ([8]; day 28, Female (125 mg/kg)): 76% | Drug-Related Exposure (%) ([8]; day 28, Female (250 mg/kg)): 74% | Drug-Related Exposure (%) ([8]; day 28, Female (500 mg/kg)): 57% | Drug-Related Exposure (%) ([8]; day 28, Male (125 mg/kg)): 78% | NOAEL at 3 month [9]: 125 mg/kg/day | bioavailability [10]: good bioavailability | clearance [10]: moderate clearance | NOAEL at 3 month [11]: 100 mg/kg/day | IC50 [12]: 1.5 nM | percentage free drug in plasma [13]: 36.1 ± 1.0%
